Tests used:
Assay type in all cases: functional
Pseudomonas aeruginosa [1] = test: Bactericidal activity against Pseudomonas aeruginosa PAO1 ATCC 15692 at 50 ug/ml measured after 1 hr by serial dilution method relative to control
Pseudomonas aeruginosa [2] = test: Bactericidal activity against Pseudomonas aeruginosa PAO1 ATCC 15692 at 50 ug/ml measured after 3 hrs by serial dilution method relative to control
Staphylococcus aureus [3] = test: Bactericidal activity against Staphylococcus aureus ATCC 25923 at 100 ug/ml measured after 6 hrs by serial dilution method relative to control
Staphylococcus aureus [4] = test: Bactericidal activity against Staphylococcus aureus ATCC 25923 at 100 ug/ml measured after 24 hrs by serial dilution method relative to control
[5] = tested on: Mycolicibacterium smegmatis; test: Antibacterial activity against Mycobacterium smegmatis MC2 155 ATCC 700084 assessed as colony forming units at 100 ug/ml measured after 6 hrs by serial dilution method (reference value: 70 +/- 1.73 10^3CFU)
Method in brief: (§1)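 Bacteria were exposed to test compound over a range of µg/ml concentrations. Viable bacteria were counted by colony forming unit (CFU) assay at set time points (6 h and 24 h for M. smegmatis and S. aureus strains), and untreated bacteria served as the control. Percentage of population killed was calculated relative to the untreated control. Values are means ± S.D of three independent trials.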

[6] = tested on: Mycolicibacterium smegmatis; test: Antibacterial activity against Mycobacterium smegmatis MC2 155 ATCC 700084 assessed as colony forming units at 500 ug/ml measured after 6 hrs by serial dilution method (reference value: 70 +/- 1.73 10^3CFU); method in brief: as §1
Pseudomonas aeruginosa [7] = test: Antibacterial activity against Pseudomonas aeruginosa PAO1 ATCC 15692 assessed as colony forming units at 10 ug/ml measured after 1 hr by serial dilution method (reference value: 85.33 +/- 4.04 10^8CFU)
Pseudomonas aeruginosa [8] = test: Antibacterial activity against Pseudomonas aeruginosa PAO1 ATCC 15692 assessed as colony forming units at 200 ug/ml measured after 3 hr by serial dilution method (reference value: 141.66 +/- 7.5 10^8CFU)
Staphylococcus aureus [9] = test: Antibacterial activity against methicillin-resistant Staphylococcus aureus ATCC 43300 assessed as colony forming units at 100 ug/ml measured after 6 hrs by serial dilution method (reference value: 64.33 +/- 3.51 10^6CFU); method in brief: as §1
Pseudomonas aeruginosa [10] = test: Bactericidal activity against Pseudomonas aeruginosa PAO1 ATCC 15692 at 10 to 50 ug/ml measured after 1 hrs by serial dilution method relative to control
Pseudomonas aeruginosa [11] = test: Bactericidal activity against Pseudomonas aeruginosa PAO1 ATCC 15692 at 50 to 100 ug/ml measured after 3 hrs by serial dilution method relative to control
Staphylococcus aureus [12] = test: Bactericidal activity against Staphylococcus aureus ATCC 25923 at 1 to 10 ug/ml measured after 6 hrs by serial dilution method relative to control
Staphylococcus aureus [13] = test: Bactericidal activity against Staphylococcus aureus ATCC 25923 at 200 ug/ml measured after 6 hrs by serial dilution method relative to control
Staphylococcus aureus [14] = test: Antibacterial activity against methicillin-resistant Staphylococcus aureus ATCC 43300 assessed as colony forming units at 200 ug/ml measured after 6 hrs by serial dilution method (reference value: 64.33 +/- 3.51 10^6CFU); method in brief: as §1

Structure (SMILES)	Activity (Pseudomonas aeruginosa [1])	Activity (Pseudomonas aeruginosa [2])	Activity (Staphylococcus aureus [3])	Activity (Staphylococcus aureus [4])	Activity [5]	Activity [6]	Activity (Pseudomonas aeruginosa [7])	Activity (Pseudomonas aeruginosa [8])	Activity (Staphylococcus aureus [9])	Activity (Pseudomonas aeruginosa [10])	Activity (Pseudomonas aeruginosa [11])	Activity (Staphylococcus aureus [12])	Activity (Staphylococcus aureus [13])	Activity (Staphylococcus aureus [14])
O=C(/C=C/c1ccc(O)c(O)c1)Nc1ccccc1Nc1ccccc1	58.9%	62.1%	92.3%	84.9%	24.66 ×10³ CFU	0 ×10³ CFU	50.33 ×10⁸ CFU	21.33 ×10⁸ CFU	24.33 ×10⁶ CFU	–	–	–	–	–
Cc1ccc(O)c(NC(=O)/C=C/c2ccc(O)c(O)c2)c1	–	–	–	–	14.33 ×10³ CFU	0 ×10³ CFU	59.33 ×10⁸ CFU	38.33 ×10⁸ CFU	20.33 ×10⁶ CFU	50%	50%	60.9%	93.8%	6.66 ×10⁶ CFU

Reference: ChEMBL document CHEMBL3868627, “Radical scavenging and antibacterial activity of caffemides against gram positive, gram negative and clinical drug resistance bacteria” (Bioorg Med Chem Lett, 2016)
